This is one part of a sample in which hits are shown more often than they occur.
INS-1E ATP HTS – protection of INS-1E cells from cytokine death, primary screen, ATP luminescence, single point | INS-1E cytokine-induced death, 48 h; normalised: neutral wells 0, positive control 100 | AID 488910, 2010 | protection from cytokine-induced ATP loss, % at 10 µM | 20,000 tested, 0.1% active;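 active = mean replicate protection from cytokine-induced ATP loss at least 50% and at least 75% of replicates each reaching 50%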
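Assay system: INS-1E rat cells / Quantity: 8000 cells per well / Medium: RPMI without phenol red, 5% FBS / Probe or stimulus: three-cytokine cocktail (IFN-γ, TNF-α, IL-1β) / Dosing: one compound concentration, pin transfer / Timing: 48 h co-treatment, 10 min post-lysis read / Technique: CellTiter-Glo luminescence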
A1 apoptosis 2 – A1 inhibitors via caspase activation, primary screen, cell-based, luminescence, HTS, two replicates; MEF A1-2A-BIM cells, caspase-Glo luminescence, 3 h; percent of clofoctol response, DMSO zero; caspase activation, % (test concentration not listed); 24,000 tested, under 10 active; in the data active = caspase activation above about 5.9%
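System: mouse embryonic fibroblasts co-expressing A1 and BIM (A1-2A-BIM), primed for A1 dependence; amount: 2500 cells/well; doses: 50 nL pinned compound; schedule: cells settled overnight, compound exposure 3 h at 37 °C, 5% CO2; detection: Caspase-Glo 3/7 luminescence, 1 h at room temperature; read-out: Caspase-3/7 activation, seen as rise in luminescence signal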
T cruzi HTS – inhibitors of intracellular Trypanosoma cruzi, primary screen, cell-based, plate reader, single point, set 2 | 22,000 tested, 4.9% active | activity score (inhibition), % at 5.01 µM | AID 651903, 2012 | intracellular Trypanosoma cruzi in host cells; in the data active = activity score above about 55%;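 note: parasites and compound incubated about four days before reading; 0% = median of neutral control wells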
* marks the source's active call; other numbers are inactive results; x = no result shown.

SMILES | INS-1E ATP HTS | A1 apoptosis 2 | T cruzi HTS
COc1ccc(S(=O)(=O)Nc2cccc3c2O[C@H](CN(C)Cc2ccc(Oc4ccccc4)cc2)[C@@H](C)CN([C@H](C)CO)C3=O)cc1 | -4 | 1 | 26
COc1ccc(NC(=O)Nc2cccc3c2O[C@H](CN(C)CC2CCCCC2)[C@@H](C)CN([C@@H](C)CO)C3=O)cc1 | -9 | 1 | 12
Cc1noc(C)c1NC(=O)N(C)C[C@@H]1Oc2ccc(NC(=O)Cn3cnnn3)cc2C(=O)N([C@H](C)CO)C[C@H]1C | 6 | -1 | -9
C[C@@H]1CN([C@@H](C)CO)C(=O)c2cccc(NC(=O)NC3CCCCC3)c2O[C@H]1CN(C)Cc1ccc(Cl)c(Cl)c1 | -5 | x | 62*
C[C@@H]1CCCCO[C@@H](CN(C)Cc2ccc(C(F)(F)F)cc2)[C@@H](C)CN([C@H](C)CO)C(=O)c2cc(NS(=O)(=O)c3cccs3)ccc2O1 | -74 | x | 64*
C[C@@H]1CCCCO[C@H](CN(C)S(=O)(=O)c2ccc(Cl)cc2)[C@@H](C)CN([C@@H](C)CO)C(=O)c2cc(NS(=O)(=O)c3cccs3)ccc2O1 | x | -1 | x
C[C@@H]1CN([C@H](C)CO)C(=O)CCCn2nncc2CO[C@@H]1CN(C)S(=O)(=O)c1ccccc1F | x | x | -5
C[C@H]1CCCCO[C@H](CN(C)Cc2ccc(Cl)c(Cl)c2)[C@@H](C)CN([C@@H](C)CO)C(=O)c2cc(NS(=O)(=O)c3ccc(F)cc3)ccc2O1 | x | -1 | x
COc1ccc(S(=O)(=O)Nc2cccc3c2O[C@@H](CN(C)Cc2ccncc2)[C@@H](C)CN([C@H](C)CO)C3=O)cc1 | 4 | -1 | -8
C[C@H](CO)N1C[C@H](C)[C@@H](CN(C)Cc2ccc(C(=O)Nc3ccccc3N)cc2)Oc2c(NS(=O)(=O)c3ccc(Cl)cc3)cccc2C1=O | -15 | x | 49
C[C@@H]1CCCCO[C@@H](CN(C)C(=O)Nc2ccc(C(F)(F)F)cc2)[C@@H](C)CN([C@@H](C)CO)C(=O)c2cc(NC(=O)C3CCCCC3)ccc2O1 | x | -1 | x
COc1ccc(S(=O)(=O)N(C)C[C@H]2Oc3ccc(NS(=O)(=O)c4ccc(F)cc4)cc3CC(=O)N([C@@H](C)CO)C[C@H]2C)cc1 | 1 | 0 | 14
C[C@H]1CN([C@@H](C)CO)C(=O)c2cccc(NS(C)(=O)=O)c2O[C@@H]1CN(C)S(=O)(=O)c1ccc(F)cc1 | 5 | x | -14
C[C@H](CO)N1C[C@H](C)[C@@H](CN(C)Cc2ccc(-c3ccccc3)cc2)Oc2c(NC(=O)CCCCCC(=O)Nc3ccccc3N)cccc2C1=O | -4 | 1 | 75*
COC(=O)CCCCCCC(=O)N/N=C/c1ccc(OCCCN(C)C)cc1 | 9 | x | 81*
C[C@@H]1CN([C@H](C)CO)C(=O)c2cccc(NC(=O)Nc3ccc(C(F)(F)F)cc3)c2O[C@@H]1CN(C)CC1CCCCC1 | -29 | x | 14
C[C@H](CO)N1C[C@H](C)[C@@H](CN(C)Cc2ccccc2)Oc2ccc(NC(=O)CCCN(C)C)cc2CC1=O | x | 0 | x
C[C@@H]1CN([C@H](C)CO)C(=O)c2cccc(NC(=O)NC3CCCCC3)c2O[C@H]1CN(C)Cc1ccc(-c2ccccc2)cc1 | -7 | x | 34
C[C@H](CO)N1C[C@H](C)[C@H](CN(C)S(=O)(=O)c2ccc(C#N)cc2)Oc2ncc(C#Cc3ccccc3)cc2C1=O | x | 0 | 40
COc1ccc(S(=O)(=O)N(C)C[C@@H]2Oc3ncc(C#Cc4cccc(F)c4)cc3C(=O)N([C@H](C)CO)C[C@@H]2C)cc1 | x | x | 52
C[C@H](CO)N1C[C@H](C)[C@H](CN(C)Cc2ccc(C(F)(F)F)cc2)Oc2ccc(NS(=O)(=O)c3cccs3)cc2C1=O | -14 | x | 58*
C[C@H](CO)N1C[C@H](C)[C@H](CN(C)S(C)(=O)=O)Oc2ccc(NC(=O)C3CC3)cc2C1=O | 6 | x | -12
Cc1ccc(S(=O)(=O)Nc2ccc3c(c2)CC(=O)N([C@H](C)CO)C[C@@H](C)[C@@H](CN(C)S(=O)(=O)c2ccc(Cl)cc2)O3)cc1 | -10 | 0 | 66*
C[C@H](CO)N1C[C@H](C)[C@H](CN(C)Cc2ccc(C(=O)Nc3ccccc3N)cc2)Oc2ccc(NC(=O)Nc3ccc(C(F)(F)F)cc3)cc2CC1=O | -21 | x | 82*
CC(=O)n1cc([C@@H]2C=C(C(=O)NCc3nc4ccccc4[nH]3)O[C@H](OCCCCO)C2)c2ccccc21 | x | 0 | x
SMILES | INS-1E ATP HTS | A1 apoptosis 2 | T cruzi HTS
C[C@H](CO)N1C[C@H](C)[C@H](CN(C)C(=O)Nc2ccccc2)Oc2ncc(-c3cccc(F)c3)cc2C1=O | x | 0 | 14
COc1ccc(S(=O)(=O)N(C)C[C@@H]2Oc3ncc(C#Cc4ccc(C(F)(F)F)cc4)cc3C(=O)N([C@H](C)CO)C[C@@H]2C)cc1 | -4 | x | 82*
C[C@@H]1CN([C@@H](C)CO)C(=O)Cc2cc(NS(=O)(=O)c3ccc(F)cc3)ccc2O[C@@H]1CN(C)Cc1ccccc1 | -8 | x | 40
COc1ccc(S(=O)(=O)N(C)C[C@H]2Oc3c(NC(=O)Nc4ccc(C(F)(F)F)cc4)cccc3C(=O)N([C@@H](C)CO)C[C@H]2C)cc1 | -102 | 0 | 67*
Cc1ccc(S(=O)(=O)Nc2ccc3c(c2)CC(=O)N([C@@H](C)CO)C[C@@H](C)[C@@H](CN(C)S(=O)(=O)c2cccs2)O3)cc1 | -1 | x | 38
C[C@@H]1CN([C@H](C)CO)C(=O)c2cccc(NC(=O)c3nc4ccccc4s3)c2O[C@@H]1CN(C)S(=O)(=O)c1ccccc1 | 6 | x | 9
Cc1ccc(S(=O)(=O)Nc2cccc3c2O[C@@H](CN(C)S(=O)(=O)c2ccc(Cl)cc2)[C@@H](C)CN([C@H](C)CO)C3=O)cc1 | -22 | x | 58*
C[C@H]1CN([C@@H](C)CO)C(=O)c2cc(NC(=O)Cc3ccccc3)ccc2O[C@@H]1CN(C)S(=O)(=O)c1cn(C)cn1 | 3 | x | -10
Cc1ccc(S(=O)(=O)Nc2ccc3c(c2)C(=O)N([C@H](C)CO)C[C@H](C)[C@@H](CN(C)Cc2ccc(Cl)c(Cl)c2)O3)cc1 | -7 | x | 9
C[C@H]1CN([C@@H](C)CO)C(=O)c2cccc(NC(=O)c3ccc(-c4nccs4)cc3)c2O[C@H]1CN(C)Cc1ccc(-c2ccccc2)cc1 | -49 | x | 66*
O=C(CCCCCCC(=O)Nc1ccccc1O)N/N=C/c1ccc(OCCO)cc1 | -13 | 0 | -3
C[C@@H]1CN([C@H](C)CO)C(=O)c2cc(NC(=O)Nc3cccc4ccccc34)ccc2O[C@@H]1CN(C)Cc1ccc(C(F)(F)F)cc1 | -11 | 0 | 75*
Cc1ccc(S(=O)(=O)Nc2ccc3c(c2)C(=O)N([C@@H](C)CO)C[C@@H](C)[C@@H](CN(C)C(=O)CCCN(C)C)OCCCC[C@@H](C)O3)cc1 | x | 0 | x
C[C@@H]1CCCCO[C@H](CN(C)C(=O)Nc2ccccc2)[C@H](C)CN([C@@H](C)CO)C(=O)c2cc(NC(=O)Nc3ccc(C(F)(F)F)cc3)ccc2O1 | x | -1 | x
C[C@@H]1CN([C@H](C)CO)C(=O)c2cc(NC(=O)CCC(F)(F)F)ccc2O[C@H]1CN(C)C(=O)Nc1ccc(C(F)(F)F)cc1 | 3 | x | -12

Assay outcomes deposited in PubChem BioAssay by Broad Institute.
